High-throughput results (PubChem)
T cell modulator = modulators of CD8 T cell-vesicle binding, primary screen, mouse 2C CD8+ T cells, flow cytometry | 2C CD8+ T cell-vesicle binding; active compounds read low | response (vesicle binding), % at 7 µM | actives 0.068% (n = 330,000) | AID 2052, 2009;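 active means response, share of CD8 T cells binding vesicles, and their 90th percentile fluorescence all below set limits, cut at about 80% in these data, passing the limit was not always enough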;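 further: values below 100% mean blocked vesicle binding to the CD8+ T cells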
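Incubation: binding step 1.5 h, 37 °C, antibody labelling 20 min, ice; system: murine 2C transgenic CD8+ T lymphocytes; technique: cytometric PE anti-B7-1 and Alexa647 anti-CD8 signals after 1% paraformaldehyde fixation; also added: QL9-charged Drosophila Ld/ICAM-1/B7-1 vesicles; control set: naked versus QL9-loaded vesicles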
UCH37 inh = inhibitors of human UCH37 deubiquitinase, primary screen, biochemical, Ub-AMC cleavage, fluorescence; actives 0.33% (n = 330,000); Ubiquitin carboxyl-terminal hydrolase isozyme L5 (Homo sapiens), Q9Y5K5; purified proteasome/UCH37; inhibition, % (test concentration not listed);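 active means mean inhibition over replicate wells above about 20%, limit read from the data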;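 further: 0% = compound-free wells with enzyme and 100% = wells lacking proteasome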
Target sequence (Q9Y5K5 whole entry, looked up): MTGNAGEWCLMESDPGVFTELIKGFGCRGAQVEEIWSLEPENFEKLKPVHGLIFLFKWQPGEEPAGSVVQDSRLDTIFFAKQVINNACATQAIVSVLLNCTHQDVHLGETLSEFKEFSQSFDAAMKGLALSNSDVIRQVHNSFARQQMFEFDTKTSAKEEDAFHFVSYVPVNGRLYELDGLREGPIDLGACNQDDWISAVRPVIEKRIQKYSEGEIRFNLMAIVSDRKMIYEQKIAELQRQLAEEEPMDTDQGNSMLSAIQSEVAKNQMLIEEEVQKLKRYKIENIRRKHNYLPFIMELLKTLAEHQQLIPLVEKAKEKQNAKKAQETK
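Signal – fluorescence, ex 355 nm, em 460 nm · System – Proteasome-bound UCH37 · Input – 0.15 nM proteasome as dispensed · Timing – 30 min preincubation with enzyme, 25 min cleavage at room temperature · Read-out basis – percent inhibition of cleavage signal versus uninhibited and no-proteasome wells · Medium – Tris-HCl pH 7.4 with ATP-MgCl2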
Rce1 inhib = yeast Rce1p protease inhibitors, primary screen, biochemical, fluorescence, cell-free homogeneous; yeast membranes, quenched prenylated peptide cleavage fluorescence; actives 0.27% (n = 290,000); CAAX prenyl protease 2 (Saccharomyces cerevisiae (strain ATCC 204508 / S288c)), Q03530; calls only;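 active means fall in fluorescence gain of 50% or more versus controls, with final raw signal at or below 3038400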;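 further: plate controls were neutral control wells for no effect and wells lacking membranes for full effect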
Target sequence (Q03530 whole entry, looked up): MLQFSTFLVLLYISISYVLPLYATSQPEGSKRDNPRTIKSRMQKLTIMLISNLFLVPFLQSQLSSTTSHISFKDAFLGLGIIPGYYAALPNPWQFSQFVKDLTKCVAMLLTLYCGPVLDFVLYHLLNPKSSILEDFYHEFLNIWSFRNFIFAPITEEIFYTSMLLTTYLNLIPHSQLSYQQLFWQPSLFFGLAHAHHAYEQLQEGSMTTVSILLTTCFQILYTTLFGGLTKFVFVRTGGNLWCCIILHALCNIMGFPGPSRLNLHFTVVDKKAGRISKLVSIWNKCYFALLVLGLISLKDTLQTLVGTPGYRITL
MEKK3 PB1 HTS = modulators of MEKK3-MEK5 PB1 binding, primary screen, biochemical, wildtype MEKK3, multiplex bead flow cytometry, Alexa488-MEK5; bead-based flow cytometry, Alexa488-MEK5 binding to MEKK3; actives lie on both sides; 0 = blocked by unlabeled MEK5, 100 = vehicle; binding response (% of control), % at 10 µM; AID 1529, 2009; Mitogen-activated protein kinase kinase kinase 3 (Homo sapiens), Q99759; actives 1.4% (n = 290,000);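 active means binding response more than 3 SD above or below the average of its plate-row segment, actives on both sides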;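 further: Alexa488 bead fluorescence after subtracting the streptavidin-only scavenger bead signal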
MEKK2mut PB1 HTS = MEK5 binding signal on mutant MEKK2 PB1, primary screen, biochemical, multiplex bead flow cytometry, Alexa488-MEK5; Alexa488-MEK5 binding to MEKK2 mutant; percent response, % at 10 µM; actives 0.35% (n = 290,000); AID 1530, 2009; in the data active means percent response above about 24%, passing the limit was not always enough
MEKK2 WT-MEK5 = modulators of MEK5 binding to wildtype MEKK2, primary screen, biochemical, multiplex bead flow cytometry, Alexa488-MEK5 | Mitogen-activated protein kinase kinase kinase 2 (Homo sapiens), Q9Y2U5 | Alexa488-MEK5 binding to MEKK2 WT; actives lie on both sides | binding response (% of control), % at 10 µM | actives 1.1% (n = 290,000) | AID 1531, 2009; in the data active means binding response below about 67% or above about 130%
MEKK2wt confirm = modulators of MEK5 binding to wildtype MEKK2, confirmation, biochemical, single concentration, multiplex bead flow cytometry; shares compounds with MEKK3 PB1 HTS; Alexa488-MEK5 binding to MEKK2 WT; actives lie on both sides; binding response (% of control), % at 10 µM; actives 2.4% (n = 5,900); AID 1892, 2009; in the data active means binding response below about 16% or above about 210%; inactive means in between
MEKK2mut confirm = mutant MEKK2 PB1-MEK5 binding signal retest – biochemical, single concentration, multiplex bead flow cytometry, confirmation | shares compounds with MEKK3 PB1 HTS | percent response, % at 10 µM | AID 1893, 2009 | actives 2% (n = 5,900) | Alexa488-MEK5 binding to MEKK2 mutant; in the data active means percent response mostly above about 71%, no sharp cut-off; inactive means mostly below about 38%;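 further: higher means compound restores mutant binding toward wildtype level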
MEKK3-MEK5 inh = MEKK3 wild-type PB1 binding to MEK5, inhibitors, confirmation, biochemical, bead multiplex flow cytometry, single concentration, wildtype; shares compounds with MEKK3 PB1 HTS; Alexa488-MEK5 binding to MEKK3; active compounds read low; binding response (% of control), % at 10 µM; actives 1.8% (n = 5,900);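 active means binding response below 72% of control, or above a set upper limit, though filed actives all read lower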;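 further: 100% = DMSO only wells and 0% = binding blocked by excess unlabeled MEK5; lower values mean stronger disruption of MEK5 binding to MEKK3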
An asterisk follows results filed as active; i = inactive; / = no result shown; [ ] = remark or other dose. Most compounds without a hit are left out; they make up all but 2.5% or so of the library.

SMILES	T cell modulator	UCH37 inh	Rce1 inhib	MEKK3 PB1 HTS	MEKK2mut PB1 HTS	MEKK2 WT-MEK5	MEKK2wt confirm	MEKK2mut confirm	MEKK3-MEK5 inh
CCCCCSc1cc(OC)c(CCN)cc1OC	244	1	i	107	14	127	/	/	/
Cc1cc(C=C2C(=O)N(C)C(=S)N(C)C2=O)c(C)n1C1CCCCC1	357	-3	i	95	-21	72*[inhibitor]	82	-9	99
Cc1ccccc1NC(=O)NCCN1CC1	138	/	i	95	23	144*	159	22	100
CN1C[C@H](CNC(=O)OCc2ccccc2)C[C@@H]2c3cccc4c3c(cn4C)C[C@H]21	535	4	i	116	14	158*	140	10	99
CCOc1cc(C2C(C#N)=C(N)Oc3c2c(=O)oc2ccccc32)ccc1OC(=O)c1cccs1 (configuration not stated)	161	-8	i	129*	0	100	94	-1	102
CNCCC(Oc1ccc(C(F)(F)F)cc1)c1ccccc1 (configuration not stated)	394	5	i	114	12	139*	115	5	102
COc1ccc(N2C(=O)/C(=C/c3cc(C)n(-c4ccc(C)cn4)c3C)C(=O)NC2=S)c(OC)c1	128	4	i	51	-20	33*[inhibitor]	85	-5	98
CCC(=Nc1ccc2c(c1)CCC2)c1c(O)n(C)c(=O)n(C)c1=O	191	2	i	106	2	105	/	/	/
CCCCCCCSc1cc(OC)c(CCN(C)C)cc1OC	245	5	i	104	28*	147*	155	21	100
Cc1cc(OCCN2CC2)c2ccccc2n1	167	/	i	93	15	141*	172	51	110
CC/C(=N\N1CCN(C)CC1)c1c(O)[nH]c(=O)[nH]c1=O	261	2	i	140*	0	105	104	4	100
CNC(=S)NN=C1C2CN3CCN(C2)CC1(c1ccccc1)C3	/	3	/	/	/	/	/	/	/
COC(=O)C1=C(c2ccc(Cl)c(C(F)(F)F)c2)C[C@@H]2CC[C@H]1N2C(=O)NCCOc1ccccc1	192	-2	/	/	/	/	/	/	/
ON=C1/C(=C\c2ccccc2)N2CCC1CC2	/	3	/	/	/	/	/	/	/
Cc1c(N=Cc2c(O)n(C)c(=O)[nH]c2=O)c(=O)n(-c2ccccc2)n1C	278	11	i	89	-8	91	/	/	/
CCCCC(=NO)c1c[nH]c2ccccc12	/	3	/	/	/	/	/	/	/
Cc1cc(N2CCCCC2)ccc1C=C1C(=O)N(C)C(=S)N(C)C1=O	210	6	i	90	-2	29*[inhibitor]	87	-5	88
CN1CCN(c2ccc([N+](=O)[O-])c(N/N=C3\CN4CCC3CC4)c2)CC1	810	/	i	96	-1	95	/	/	/
C[n+]1c2ccccc2nc2ccc(NCCO)cc21	430	19	i	85	0	95	/	/	/
Cc1cc(C=C2C(=O)NC(=S)NC2=O)c(C)n1C1CCCC1	183	2	i	106	-3	99	/	/	/
CC(C)CC(=NO)c1cn(C)c2ccccc12	/	4	/	/	/	/	/	/	/
C=C1C(=O)O[C@@H]2C[C@@H](C)[C@@H]3C4OC4C(=O)[C@@]3(C)[C@@H](O)[C@H]12 (some centres not stated)	351	6	i	69*[inhibitor]	4	70	97	-5	101
CCOC(=O)C(=NNc1ccccc1)N1CC1	/	10	/	/	/	/	/	/	/
NC(=N[N+](=O)[O-])N1CCN(C(=O)Oc2ccccc2)CC1	/	4	/	/	/	/	/	/	/
COc1ccc(OC)c(N2C(=O)/C(=C/c3ccco3)C(=O)NC2=S)c1	366	52*	i	85	-25	66*[inhibitor]	98	2	100
SMILES	T cell modulator	UCH37 inh	Rce1 inhib	MEKK3 PB1 HTS	MEKK2mut PB1 HTS	MEKK2 WT-MEK5	MEKK2wt confirm	MEKK2mut confirm	MEKK3-MEK5 inh
OCCNc1c2c(nc3ccccc13)CCCC2	0	9	i	0.0*[inhibitor]	-42	0.0*[inhibitor]	104	-2	104
CNC(=O)ON=C(C)Cc1nnn(-c2cc(C)on2)n1	/	1	/	/	/	/	/	/	/
Cc1ccc2c(c1)[C@@H]1CN(C)CC[C@@H]1N2C(=O)Nc1cccc(C(F)(F)F)c1	374	4	i	110	26	139*	110	5	97
CCC12CN3CCN(CC(C3)C1=NNC(N)=O)C2	/	-1	/	/	/	/	/	/	/
Cc1ccc(-n2c(C)cc(/C=C3/C(=O)NC(=O)N(C)C3=O)c2C)cc1	210	-15	i	87	0	95	/	/	/
O=C1NC(=O)C(CCc2ccncc2)(Cc2ccc([N+](=O)[O-])cc2)C(=O)N1	172	3	i	140*	0	107	100	2	100
CNc1ccc2nc3ccccc3[n+](C)c2c1	124	/	i	88	-5	2.0*[inhibitor]	95	6	94
COC(=O)C1C(O)C(C)C(O)C(C)C=CC=C(C)C(=O)Nc2c(C)c(OC(C)=O)c3c(c2O)C(=O)C(C)=C2OCOC(=C23)C(C)=CC(C)(O)C(O)C(C)C1O (configuration not stated)	/	16	/	/	/	/	/	/	/
